# Laboratory results reported in ChEMBL document CHEMBL1151166, “Structures of new sesquiterpenes and hepatoprotective constituents from the Egyptian herbal medicine Cyperus longus” (J Nat Prod, 2004).
# Tested on: Hepatocyte
# Assay: Hepatoprotective activity in ddY mouse hepatocytes assessed as inhibition of D-galactosamine-induced cytotoxicity at 30 uM after 44 hrs by MTT assay relative to control
# Assay type: functional
# Summary of the method: (§1)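 Cells then exposed to D-GalN (2 mM) plus test sample for 44 h. MTT was added for 4 h. Formazan was dissolved in acidic 2-propanol and read at 562 nm (reference 660 nm). Inhibition (%) = (sample − control)/(normal − control) × 100. Values are means ± SEM.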
row,Structure (SMILES),inhibition at 30 µM
1,CC(C)(O)[C@@H]1CC=C(CO)CC1,16.7%
2,C/C1=C\CC(C)(C)[C@@H](O)[C@H]2C[C@@]2(C)[C@@H](O)CC1,37.3%
3,CC1=C[C@H]2[C@H](C(C)C)CC[C@](C)(O)[C@H]2C[C@H]1O,9.3%
4,CC1(C)C[C@@H]2O[C@@]2(C)CC[C@H]2O[C@]2(C)C[C@@H]2O[C@H]21,25.7%
5,CC1(C)CC2[C@H]1CC[C@@]1(C)O[C@]2(CO)CC[C@H]1O (stereo partly specified),19.9%
6,C=C(C)[C@@H]1CC[C@@H](C)[C@@]2(O)CC(=O)C(C)=C2C1,13.5%
7,CC1(C)C[C@@H]2[C@@H]1CC[C@@]1(C)C[C@]2(O)CC[C@@H]1O,26.7%
8,C=C1C/C=C/C(C)(C)C[C@@H](O)/C(C)=C\C[C@@H]1O,47.5%
9,CC1(C)CC2[C@H]1CC[C@@]1(C)OC[C@]2(O)CC[C@@H]1O (stereo partly specified),24.8%
10,CC1(C)C[C@H](O)[C@]23CC[C@@H](O)[C@@](C)(CC[C@@H]12)C3 [CLOVANEDIOL],32.3%
11,C=C(C)[C@@H]1CC[C@](C)(O)C2=C(C1)[C@](C)(O)CC2=O [CYPERUSOL A1],9.5%
12,C=C(C)C(CC[C@H](C)O)CC1=C(C)CCC1=O (stereo partly specified) [CYPERUSOL B1],22.7%
13,C=C(C)C(CC[C@@H](C)O)CC1=C(C)CCC1=O (stereo partly specified) [CYPERUSOL B2],-1.4%
14,C=C(C)[C@@H]1CC[C@@]2(C)[C@H](O)CC[C@@](C)(O)[C@@H]2C1 [CYPERUSOL C],28.4%
15,C=C(C)[C@@H]1CC[C@@H](C)[C@]2(O)CC[C@](C)(O)C(=O)[C@@H]12 [CYPERUSOL D],31.9%
16,C=C(C)[C@@H]1CC[C@](C)(O)[C@H]2CC[C@](C)(O)[C@H]2C1 [GUAIDIOL],20.3%
17,C=C(C)[C@@H]1CC[C@]2(C)C(=C(C)C(=O)C[C@H]2O)C1 [LIGUCYPERONOL],12.6%
18,C=C(C)C(CCC(C)=O)CC1=C(C)CCC1=O (stereo unspecified) [MANDASSIDIONE],14.7%
19,COc1cc(C2Oc3cc([C@H]4Oc5cc(O)cc(O)c5C(=O)[C@@H]4O)ccc3OC2CO)ccc1O (stereo partly specified) [SILIBININ],45.2%
20,CC1=CCC(C(C)(C)O)CC1O (stereo unspecified) [SOBREROL],15.9%
21,CC1(C)C[C@H]2[C@H]1[C@H]1C[C@@]1(C)[C@H](O)CC[C@]2(C)O [TRICYCLOHUMULADIOL],22.1%

# Tested on: Hepatocyte
# Assay: Hepatoprotective activity in ddY mouse hepatocytes assessed as inhibition of D-galactosamine-induced cytotoxicity at 10 uM after 44 hrs by MTT assay relative to control
# Assay type: functional
# Summary of the method: as §1
row,Structure (SMILES),inhibition at 10 µM
1,CC(C)(O)[C@@H]1CC=C(CO)CC1,1.7%
2,C/C1=C\CC(C)(C)[C@@H](O)[C@H]2C[C@@]2(C)[C@@H](O)CC1,16.6%
3,CC1=C[C@H]2[C@H](C(C)C)CC[C@](C)(O)[C@H]2C[C@H]1O,3.7%
4,CC1(C)C[C@@H]2O[C@@]2(C)CC[C@H]2O[C@]2(C)C[C@@H]2O[C@H]21,9.7%
5,CC1(C)CC2[C@H]1CC[C@@]1(C)O[C@]2(CO)CC[C@H]1O (stereo partly specified),10.4%
6,C=C(C)[C@@H]1CC[C@@H](C)[C@@]2(O)CC(=O)C(C)=C2C1,-1.1%
7,CC1(C)C[C@@H]2[C@@H]1CC[C@@]1(C)C[C@]2(O)CC[C@@H]1O,16.8%
8,C=C1C/C=C/C(C)(C)C[C@@H](O)/C(C)=C\C[C@@H]1O,25.6%
9,CC1(C)CC2[C@H]1CC[C@@]1(C)OC[C@]2(O)CC[C@@H]1O (stereo partly specified),14.3%
10,CC1(C)C[C@H](O)[C@]23CC[C@@H](O)[C@@](C)(CC[C@@H]12)C3 [CLOVANEDIOL],13.6%
11,C=C(C)[C@@H]1CC[C@](C)(O)C2=C(C1)[C@](C)(O)CC2=O [CYPERUSOL A1],5.6%
12,C=C(C)C(CC[C@H](C)O)CC1=C(C)CCC1=O (stereo partly specified) [CYPERUSOL B1],20.4%
13,C=C(C)C(CC[C@@H](C)O)CC1=C(C)CCC1=O (stereo partly specified) [CYPERUSOL B2],6.5%
14,C=C(C)[C@@H]1CC[C@@]2(C)[C@H](O)CC[C@@](C)(O)[C@@H]2C1 [CYPERUSOL C],8.1%
15,C=C(C)[C@@H]1CC[C@@H](C)[C@]2(O)CC[C@](C)(O)C(=O)[C@@H]12 [CYPERUSOL D],2.6%
16,C=C(C)[C@@H]1CC[C@](C)(O)[C@H]2CC[C@](C)(O)[C@H]2C1 [GUAIDIOL],10.4%
17,C=C(C)[C@@H]1CC[C@]2(C)C(=C(C)C(=O)C[C@H]2O)C1 [LIGUCYPERONOL],13.9%
18,C=C(C)C(CCC(C)=O)CC1=C(C)CCC1=O (stereo unspecified) [MANDASSIDIONE],7.7%
19,COc1cc(C2Oc3cc([C@H]4Oc5cc(O)cc(O)c5C(=O)[C@@H]4O)ccc3OC2CO)ccc1O (stereo partly specified) [SILIBININ],7.7%
20,CC1=CCC(C(C)(C)O)CC1O (stereo unspecified) [SOBREROL],8.9%
21,CC1(C)C[C@H]2[C@H]1[C@H]1C[C@@]1(C)[C@H](O)CC[C@]2(C)O [TRICYCLOHUMULADIOL],16.1%

# Tested on: Hepatocyte
# Assay: Hepatoprotective activity in ddY mouse hepatocytes assessed as inhibition of D-galactosamine-induced cytotoxicity at 3 uM after 44 hrs by MTT assay relative to control
# Assay type: functional
# Summary of the method: as §1
row,Structure (SMILES),inhibition at 3 µM
1,CC(C)(O)[C@@H]1CC=C(CO)CC1,-1.5%
2,C/C1=C\CC(C)(C)[C@@H](O)[C@H]2C[C@@]2(C)[C@@H](O)CC1,5.9%
3,CC1=C[C@H]2[C@H](C(C)C)CC[C@](C)(O)[C@H]2C[C@H]1O,-2.3%
4,CC1(C)C[C@@H]2O[C@@]2(C)CC[C@H]2O[C@]2(C)C[C@@H]2O[C@H]21,6.9%
5,CC1(C)CC2[C@H]1CC[C@@]1(C)O[C@]2(CO)CC[C@H]1O (stereo partly specified),5.7%
6,C=C(C)[C@@H]1CC[C@@H](C)[C@@]2(O)CC(=O)C(C)=C2C1,-4.5%
7,CC1(C)C[C@@H]2[C@@H]1CC[C@@]1(C)C[C@]2(O)CC[C@@H]1O,6.3%
8,C=C1C/C=C/C(C)(C)C[C@@H](O)/C(C)=C\C[C@@H]1O,11.6%
9,CC1(C)CC2[C@H]1CC[C@@]1(C)OC[C@]2(O)CC[C@@H]1O (stereo partly specified),12.5%
10,CC1(C)C[C@H](O)[C@]23CC[C@@H](O)[C@@](C)(CC[C@@H]12)C3 [CLOVANEDIOL],3.6%
11,C=C(C)[C@@H]1CC[C@](C)(O)C2=C(C1)[C@](C)(O)CC2=O [CYPERUSOL A1],2.2%
12,C=C(C)C(CC[C@H](C)O)CC1=C(C)CCC1=O (stereo partly specified) [CYPERUSOL B1],3%
13,C=C(C)C(CC[C@@H](C)O)CC1=C(C)CCC1=O (stereo partly specified) [CYPERUSOL B2],4.4%
14,C=C(C)[C@@H]1CC[C@@]2(C)[C@H](O)CC[C@@](C)(O)[C@@H]2C1 [CYPERUSOL C],6.3%
15,C=C(C)[C@@H]1CC[C@@H](C)[C@]2(O)CC[C@](C)(O)C(=O)[C@@H]12 [CYPERUSOL D],-3.6%
16,C=C(C)[C@@H]1CC[C@](C)(O)[C@H]2CC[C@](C)(O)[C@H]2C1 [GUAIDIOL],2.6%
17,C=C(C)[C@@H]1CC[C@]2(C)C(=C(C)C(=O)C[C@H]2O)C1 [LIGUCYPERONOL],5.5%
18,C=C(C)C(CCC(C)=O)CC1=C(C)CCC1=O (stereo unspecified) [MANDASSIDIONE],-0.1%
19,COc1cc(C2Oc3cc([C@H]4Oc5cc(O)cc(O)c5C(=O)[C@@H]4O)ccc3OC2CO)ccc1O (stereo partly specified) [SILIBININ],4.8%
20,CC1=CCC(C(C)(C)O)CC1O (stereo unspecified) [SOBREROL],5.5%
21,CC1(C)C[C@H]2[C@H]1[C@H]1C[C@@]1(C)[C@H](O)CC[C@]2(C)O [TRICYCLOHUMULADIOL],10.9%

# Tested on: Hepatocyte
# Assay: Hepatoprotective activity in ddY mouse hepatocytes assessed as inhibition of D-galactosamine-induced cytotoxicity at 100 uM after 44 hrs by MTT assay relative to control
# Assay type: functional
# Summary of the method: as §1
row,Structure (SMILES),inhibition at 100 µM
1,CC(C)(O)[C@@H]1CC=C(CO)CC1,53.3%
2,C/C1=C\CC(C)(C)[C@@H](O)[C@H]2C[C@@]2(C)[C@@H](O)CC1,54.8%
3,CC1=C[C@H]2[C@H](C(C)C)CC[C@](C)(O)[C@H]2C[C@H]1O,15.2%
4,CC1(C)C[C@@H]2O[C@@]2(C)CC[C@H]2O[C@]2(C)C[C@@H]2O[C@H]21,51.1%
5,CC1(C)CC2[C@H]1CC[C@@]1(C)O[C@]2(CO)CC[C@H]1O (stereo partly specified),45.9%
6,C=C(C)[C@@H]1CC[C@@H](C)[C@@]2(O)CC(=O)C(C)=C2C1,58%
7,CC1(C)C[C@@H]2[C@@H]1CC[C@@]1(C)C[C@]2(O)CC[C@@H]1O,51.7%
8,C=C1C/C=C/C(C)(C)C[C@@H](O)/C(C)=C\C[C@@H]1O,80.8%
9,CC1(C)CC2[C@H]1CC[C@@]1(C)OC[C@]2(O)CC[C@@H]1O (stereo partly specified),36.4%
10,CC1(C)C[C@H](O)[C@]23CC[C@@H](O)[C@@](C)(CC[C@@H]12)C3 [CLOVANEDIOL],40.2%
11,C=C(C)[C@@H]1CC[C@](C)(O)C2=C(C1)[C@](C)(O)CC2=O [CYPERUSOL A1],16.5%
12,C=C(C)C(CC[C@H](C)O)CC1=C(C)CCC1=O (stereo partly specified) [CYPERUSOL B1],34.7%
13,C=C(C)C(CC[C@@H](C)O)CC1=C(C)CCC1=O (stereo partly specified) [CYPERUSOL B2],19.9%
14,C=C(C)[C@@H]1CC[C@@]2(C)[C@H](O)CC[C@@](C)(O)[C@@H]2C1 [CYPERUSOL C],29.9%
15,C=C(C)[C@@H]1CC[C@@H](C)[C@]2(O)CC[C@](C)(O)C(=O)[C@@H]12 [CYPERUSOL D],46.1%
16,C=C(C)[C@@H]1CC[C@](C)(O)[C@H]2CC[C@](C)(O)[C@H]2C1 [GUAIDIOL],35.4%
17,C=C(C)[C@@H]1CC[C@]2(C)C(=C(C)C(=O)C[C@H]2O)C1 [LIGUCYPERONOL],46.7%
18,C=C(C)C(CCC(C)=O)CC1=C(C)CCC1=O (stereo unspecified) [MANDASSIDIONE],21.6%
19,COc1cc(C2Oc3cc([C@H]4Oc5cc(O)cc(O)c5C(=O)[C@@H]4O)ccc3OC2CO)ccc1O (stereo partly specified) [SILIBININ],77%
20,CC1=CCC(C(C)(C)O)CC1O (stereo unspecified) [SOBREROL],23.7%
21,CC1(C)C[C@H]2[C@H]1[C@H]1C[C@@]1(C)[C@H](O)CC[C@]2(C)O [TRICYCLOHUMULADIOL],37.7%

# Tested on: Hepatocyte
# Assay: Hepatoprotective activity in ddY mouse hepatocytes assessed as inhibition of D-galactosamine-induced cytotoxicity after 44 hrs by MTT assay relative to control
# Assay type: functional, cell-based
# Summary of the method: as §1
row,Structure (SMILES),IC50
1,CC(C)(O)[C@@H]1CC=C(CO)CC1,90 µM
2,C/C1=C\CC(C)(C)[C@@H](O)[C@H]2C[C@@]2(C)[C@@H](O)CC1,70 µM
3,CC1(C)C[C@@H]2O[C@@]2(C)CC[C@H]2O[C@]2(C)C[C@@H]2O[C@H]21,95 µM
4,C=C(C)[C@@H]1CC[C@@H](C)[C@@]2(O)CC(=O)C(C)=C2C1,83 µM
5,CC1(C)C[C@@H]2[C@@H]1CC[C@@]1(C)C[C@]2(O)CC[C@@H]1O,100 µM
6,C=C1C/C=C/C(C)(C)C[C@@H](O)/C(C)=C\C[C@@H]1O,27 µM
7,COc1cc(C2Oc3cc([C@H]4Oc5cc(O)cc(O)c5C(=O)[C@@H]4O)ccc3OC2CO)ccc1O (stereo partly specified) [SILIBININ],41 µM
